Results from ChEMBL document CHEMBL4725241, “Discovery of BMS-986235/LAR-1219: A Potent Formyl Peptide Receptor 2 (FPR2) Selective Agonist for the Prevention of Heart Failure” (J Med Chem, 2020).

What was measured:
fMet-Leu-Phe receptor = target: T1, fMet-Leu-Phe receptor (Homo sapiens, UniProt P21462); assay: Agonist activity at human FPR1 expressed in HEK 293 cells co-expressing Galpha15 measured every 1.5 sec for 80 sec by Fluo-4 NW staining based scanning fluorometric method; type: cell-based, HEK293
T1 sequence (P21462 whole entry): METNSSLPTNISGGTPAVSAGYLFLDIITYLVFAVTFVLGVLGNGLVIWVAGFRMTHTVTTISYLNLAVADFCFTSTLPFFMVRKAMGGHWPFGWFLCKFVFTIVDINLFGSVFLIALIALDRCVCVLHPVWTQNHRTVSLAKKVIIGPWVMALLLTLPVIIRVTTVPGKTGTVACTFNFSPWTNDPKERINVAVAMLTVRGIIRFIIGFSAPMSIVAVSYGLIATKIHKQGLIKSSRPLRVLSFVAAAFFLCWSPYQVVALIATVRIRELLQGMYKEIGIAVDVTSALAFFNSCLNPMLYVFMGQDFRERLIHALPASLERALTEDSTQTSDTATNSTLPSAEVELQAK

[1] = target: T2, Formyl peptide receptor 2 (Mus musculus, UniProt O88536); assay: Agonist activity at mouse FPR2 expressed in HEK 293 cells co-expressing Galpha15 measured every 1.5 sec for 80 sec by Fluo-4 NW staining based scanning fluorometric method; type: cell-based, HEK293
T2 sequence (O88536 whole entry): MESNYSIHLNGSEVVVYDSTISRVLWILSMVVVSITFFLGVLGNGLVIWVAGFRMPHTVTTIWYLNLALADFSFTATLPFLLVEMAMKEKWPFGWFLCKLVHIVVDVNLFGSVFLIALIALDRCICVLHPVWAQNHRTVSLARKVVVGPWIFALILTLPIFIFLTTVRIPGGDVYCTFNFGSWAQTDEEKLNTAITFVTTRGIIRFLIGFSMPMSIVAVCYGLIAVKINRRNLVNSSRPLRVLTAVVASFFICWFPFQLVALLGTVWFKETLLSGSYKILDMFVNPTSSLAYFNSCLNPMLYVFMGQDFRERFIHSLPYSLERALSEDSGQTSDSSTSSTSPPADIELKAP
How it was run: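 HEK293 cells were transiently co-transfected with FPR plus Gα15 (Lipofectamine 2000), then reseeded after 24 h on poly-D-lysine plates and grown one more day. Cells were loaded with Fluo-4 NW for 45 min at 37°C. Compound was added and fluorescence (ex 485/em 525 nm) read for 80 s at 1.5 s intervals. Response = maximal peak minus basal.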

CHO = assay: Selectivity ratio of agonist activity at human FPR1 expressed in CHO cells to agonist activity at human FPR2 expressed in CHO cells; type: cell-based
How it was run: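 Ratio of FPR1 to FPR2 EC50 from the CHO-cell forskolin/IBMX cAMP HTRF assay, 30 min at room temperature, 4-parameter logistic fit.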

[2] = Total clearance in Crl:CD(SD) rat at 1 mg/kg, iv by LC-MS/MS analysis; type: ADME, organism-based; conditions: in vivo
How it was run: (§1)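 Male animals received intravenous solution in DMSO/PEG400/saline (5/47.5/47.5). EDTA plasma was extracted with methanol/acetonitrile (1:1) plus internal standard and quantified by LC-MS/MS. AUC0-inf was calculated by the trapezoidal rule with terminal-phase kel extrapolation.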

[3] = Total clearance in cynomolgus monkey at 1 mg/kg, iv by LC-MS/MS analysis; type: ADME, organism-based, Macaca fascicularis; conditions: in vivo; how it was run: as §1
[4] = Cmax in Beagle dog at 1 mg/kg, po by LC-MS/MS analysis; type: ADME, organism-based, Canis lupus familiaris; design: route oral, dose 1 mg/kg; conditions: in vivo
How it was run: (§2)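 Male animals dosed orally with a suspension in 0.5% MC. Blood was taken into EDTA 2K capillaries and plasma was stored frozen. Plasma was mixed with methanol/acetonitrile (1:1) plus internal standard, centrifuged, and drug was measured by LC-MS/MS. AUC0-inf was obtained by the trapezoidal rule, extrapolated with kel from the terminal phase. t1/2 = ln2/kel.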

[5] = Half life in BALB/cCrSlc mouse at 1 mg/kg, po by LC-MS/MS analysis; type: ADME, organism-based; conditions: in vivo; how it was run: as §2
[6] = Clearance in rat liver microsome at 0.1 umol/l and measured for 60 mins by LC-MS/MS analysis; type: ADME; conditions: microsomes, 1 h, 0.1 µM, dose 0.1 µmol/L
How it was run: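 Liver microsomes (1 mg protein/mL final) with an NADPH regenerating system were preincubated 5 min at 37°C, then given 0.1 µmol/L compound. Samples were taken at 0-60 min, quenched in methanol/acetonitrile with internal standard, and analysed by LC-MS/MS. Runs were in triplicate. kel came from 5-30 min points. CLint = kel/protein concentration (mL/min/mg protein).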

EC50 (fMet-Leu-Phe receptor): 2.8 µM | EC50 [1]: 0.0034 µM | clearance [2]: 49 mL/min/kg | clearance [3]: 12 mL/min/kg | Cmax [4]: 820 nM | half-life [5]: 40.8 min | CLH [6]: 21 µL/min/mg
Compound: COc1cc(F)c([C@@H]2CNC(=O)[C@H]2NC(=O)Nc2ccccc2)c(F)c1 [BMS-986235]
Ratio EC50 (CHO): 80
